According to ChEMBL document CHEMBL5303300, “EUbOPEN Chemogenomics Library - Multiplex” (2023):
“And” between values parts separate entries of the source, which are not always exact repeats. Identical values can stand only once.

Test system: Fibroblast
Assay: Multiplex assay against human fibroblast
Format: toxicity, cell-based
Conditions: number of replicates 2
Procedure, shortened: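 Live cells were stained at seeding with Hoechst33342, BioTracker Green Microtubule Cytoskeleton Dye, MitoTracker Red and Annexin V Alexa Fluor 680, then imaged on a CQ1 microscope at 37°C and 5% CO2 after compound addition. CellPathfinder machine-learning gating split cells into Hoechst high-intensity objects or normal cells. Normal cells were split into healthy, pyknosed or fragmented nuclei, and pyknosed cells into mitotic or apoptotic. Tubulin, mitochondrial-mass and membrane-permeability phenotypes are per cents of healthy-nucleus cells.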

[1] = 12 h, 1 µM, compound concentration 1 uM
[2] = 12 h, 10 µM, compound concentration 10 uM
[3] = 24 h, 1 µM, compound concentration 1 uM
[4] = 24 h, 10 µM, compound concentration 10 uM
[5] = 48 h, 1 µM, compound concentration 1 uM
[6] = 48 h, 10 µM, compound concentration 10 uM

O=C(Nc1ccnc(NC(=O)C2CC2)c1)c1c(Cl)cccc1Cl
Population Apoptotic (%) [1]: 47% and 27%
Population Fragmented Nuclei (%) [1]: 6% and 9%
Population Healthy Nuclei (%) [1]: 65% and 67%
Population Hoechst High Intensity Objects (%) [1]: 0%
Population Membrane Permeable-Phenotype (%) [1]: 5% and 7%
Population Mitochondria Different-Phenotype (%) [1]: 0%
Population Mitotic Cells (%) [1]: 52% and 72%
Population Normal (%) [1]: 100%
Population Pyknosed Nuclei (%) [1]: 27% and 23%
Population Tubulin-Different-Phenotype (%) [1]: 9% and 6%
Total Cell Count [1]: 145 and 189
Population Apoptotic (%) [2]: 55% and 72%
Population Fragmented Nuclei (%) [2]: 9% and 14%
Population Healthy Nuclei (%) [2]: 78% and 77%
Population Hoechst High Intensity Objects (%) [2]: 0%
Population Membrane Permeable-Phenotype (%) [2]: 2%
Population Mitochondria Different-Phenotype (%) [2]: 0%
Population Mitotic Cells (%) [2]: 44% and 27%
Population Normal (%) [2]: 100%
Population Pyknosed Nuclei (%) [2]: 11% and 8%
Population Tubulin-Different-Phenotype (%) [2]: 7% and 6%
Total Cell Count [2]: 244 and 215
Population Apoptotic (%) [3]: 60% and 48%
Population Fragmented Nuclei (%) [3]: 13% and 7%
Population Healthy Nuclei (%) [3]: 60% and 70%
Population Hoechst High Intensity Objects (%) [3]: 0%
Population Membrane Permeable-Phenotype (%) [3]: 7%
Population Mitochondria Different-Phenotype (%) [3]: 1% and 0%
Population Mitotic Cells (%) [3]: 40% and 51%
Population Normal (%) [3]: 100%
Population Pyknosed Nuclei (%) [3]: 26% and 21%
Population Tubulin-Different-Phenotype (%) [3]: 14% and 9%
Total Cell Count [3]: 150 and 188
Population Apoptotic (%) [4]: 59% and 70%
Population Fragmented Nuclei (%) [4]: 8% and 17%
Population Healthy Nuclei (%) [4]: 82% and 74%
Population Hoechst High Intensity Objects (%) [4]: 0%
Population Membrane Permeable-Phenotype (%) [4]: 2% and 3%
Population Mitochondria Different-Phenotype (%) [4]: 0%
Population Mitotic Cells (%) [4]: 40% and 29%
Population Normal (%) [4]: 99%
Population Pyknosed Nuclei (%) [4]: 9% and 8%
Population Tubulin-Different-Phenotype (%) [4]: 4% and 8%
Total Cell Count [4]: 232 and 213
Population Apoptotic (%) [5]: 67% and 60%
Population Fragmented Nuclei (%) [5]: 17% and 16%
Population Healthy Nuclei (%) [5]: 53% and 65%
Population Hoechst High Intensity Objects (%) [5]: 0%
Population Membrane Permeable-Phenotype (%) [5]: 4% and 6%
Population Mitochondria Different-Phenotype (%) [5]: 0%
Population Mitotic Cells (%) [5]: 32% and 40%
Population Normal (%) [5]: 99% and 100%
Population Pyknosed Nuclei (%) [5]: 28% and 17%
Total Cell Count [5]: 170 and 199
Population Apoptotic (%) [6]: 56% and 44%
Population Fragmented Nuclei (%) [6]: 9% and 24%
Population Healthy Nuclei (%) [6]: 81% and 71%
Population Hoechst High Intensity Objects (%) [6]: 0%
Population Membrane Permeable-Phenotype (%) [6]: 2% and 1%
Population Mitochondria Different-Phenotype (%) [6]: 0%
Population Mitotic Cells (%) [6]: 43% and 55%
Population Normal (%) [6]: 100%
Population Pyknosed Nuclei (%) [6]: 9% and 3%
Population Tubulin-Different-Phenotype (%) [6]: 10% and 8%
Total Cell Count [6]: 239 and 229
